Data set [1] concerns Friend leukemia cells (Mus musculus). The experiment in a line: In vitro concentration required for growth inhibition of murine Friend leukemia cell. The note with it: read-out: ID50 (the source's name).
Data set [2] relates to Mus musculus. The experiment in a line: In vivo acute toxicity (nonlethal dose) against mice by intraperitoneal administration. The format is organism-based. The note with it: ip. The procedure, abridged:
(§1)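 Mice (ICFW, C3H or B6D2 F1; 6-8 weeks; 22-24 g) in five groups of six. Drug dissolved in acidified saline (equimolar acetic acid) and given as a single ip or iv dose of 2, 5, 10, 25 or 50 mg/kg. Mortality observed over 30 days to set the lethal dose (LD100) and the highest nonlethal dose (LD0).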

The subject of data set [3] is Mus musculus. The experiment in a line: In vivo acute toxicity (lethal dose) against mice by intraperitoneal administration. Particulars: ip. The data set is classed as organism-based. The procedure, abridged:
as §1

For data set [4], the system named is Nucleic Acid. The experiment in a line: B app constant towards DNA. The data set is classed as nucleic-acid assay. The note with it: Bos taurus. The procedure, abridged: (§2)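 Association constants for DNA binding were derived from absorption changes of calf thymus DNA at 6 × 10^-7 M, expressed as mononucleotide concentration. The buffer was 50 mM Tris-HCl, pH 7.4, with 0.1 M NaCl.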

In data set [5] the test system is Nucleic Acid. The data set can be described thus: (§3) Apparent association constant towards DNA at concentration of 10e-7/M. The format is nucleic-acid assay. The note with it: Bos taurus. In a few lines: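 Apparent association constant from absorption changes of 6 × 10^-7 M calf thymus DNA (as mononucleotide concentration) in 50 mM Tris-HCl, pH 7.4, 0.1 M NaCl.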

Data set [6] deals with Mus musculus. The experiment in a line: In Vivo evaluation for the antitumor activity on grafted tumor friend cells at the dose 20 mg/kg and Increase in the life span was determined. The format is functional. The procedure, abridged: (§4)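 Friend tumor cells, 10^6, injected iv into syngeneic mice. Mice randomized in groups of 16. Drug dissolved in acidified saline (equimolar acetic acid) and given as a single iv dose 3 days after inoculation. Median survival time recorded. %ILS = (treated median survival − control median survival)/control median survival × 100.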

Data set [7] has as its system Mus musculus. The experiment in a line: In Vivo antitumor activity on grafted tumor friend cells at the dose 5 mg/kg and decrease in intravenous 10 e 6 cells and median survival time was determined. The format is functional. The procedure, abridged:
as §4

Data set [8] deals with Mus musculus. The data set can be described thus: In vivo antitumor activity on L1210 leukemia cells at the dose 15 mg/kg administered intraperitoneally 1 day after 10 e5 L1210 leukemia cells and range of deaths. The data set is classed as functional. Particulars: route intraperitoneal.
Data set [9] deals with Mus musculus. The experiment in a line: In vivo evaluation of antitumor activity on L1210 leukemia cells at the dose 15 mg/kg administered intraperitoneally 1 day after 10 e5 L1210 leukemia cells and increase in life span;(P<0.001). The format is functional. Particulars: L1210, ip, 24 h, route intraperitoneal.
The test system of data set [10] is Mus musculus. The data set can be described thus: In vivo acute toxicity (nonlethal dose) against mice by intravenous administration. The format is organism-based. The procedure, abridged:
as §1

Data set [11] relates to Mus musculus. The data set can be described thus: In vivo acute toxicity (lethal dose) against mice by intravenous administration. The format is organism-based. The procedure, abridged: as §1
The subject of data set [12] is Mus musculus. The data set can be described thus: In vivo evaluation of antitumor activity on L1210 leukemia cells at the dose 5 mg/kg administered intraperitoneally 1 day after 10 e5 L1210 leukemia cells and Mean survival time. The note with it: route intraperitoneal.
Data set [13] deals with Nucleic Acid. The description is as §3. The data set is classed as nucleic-acid assay. Particulars: Bos taurus. The procedure, abridged: as §2
This is another data set of the same source.

The test system of data set [14] is Mus musculus. The data set can be described thus: In Vivo evaluation for the antitumor activity on grafted tumor friend cells at the dose 5 mg/kg and Increase in the life span. The data set is classed as functional. The procedure, abridged:
as §4

The subject of data set [15] is Mus musculus. The data set can be described thus: In Vivo antitumor activity on grafted tumor friend cells at the dose 5 mg/kg and decrease in intravenous 10 e 6 cells and median survival time. The data set is classed as functional. In a few lines:
as §4

Data set [16] relates to Mus musculus. The experiment in a line: In vivo antitumor activity on L1210 leukemia cells at the dose 5 mg/kg administered intraperitoneally 1 day after 10 e5 L1210 leukemia cells and range of deaths. Particulars: route intraperitoneal. The format is functional.
Data set [17] relates to Mus musculus. The data set can be described thus: In vivo evaluation of antitumor activity on L1210 leukemia cells at the dose 5 mg/kg administered intraperitoneally 1 day after 10 e5 L1210 leukemia cells and increase in life span;. The data set is classed as functional. The note with it: L1210, ip, 24 h, route intraperitoneal.
Data set [18] deals with Mus musculus. The data set can be described thus: In vivo evaluation of antitumor activity on L1210 leukemia cells at the dose 5 mg/kg administered intraperitoneally 1 day after 10 e5 L1210 leukemia cells and Mean survival time. The format is functional. The note with it: route intraperitoneal.
The test system of data set [19] is Nucleic Acid. The data set can be described thus: Apparent association constant towards DNA at concentration of 10e-7/M. The format is nucleic-acid assay. The note with it: Bos taurus. In a few lines:
as §2

Data set [20] concerns Mus musculus. The experiment in a line: In vivo evaluation of antitumor activity on L1210 leukemia cells at the dose 15 mg/kg administered intraperitoneally 1 day after 10 e5 L1210 leukemia cells and Mean survival time. The format is functional. Particulars: route intraperitoneal.
Data set [21] concerns Mus musculus. The data set can be described thus: In vivo evaluation of antitumor activity on L1210 leukemia cells at the dose 15 mg/kg administered intraperitoneally 1 day after 10 e5 L1210 leukemia cells and increase in life span. Particulars: L1210, ip, 24 h, route intraperitoneal. The data set is classed as functional.

pIC50: −log10 of the molar value. Starred links: 1 amine or outer side, 2 acyl side, 3 side chain; linkers in the order of their positions; H or OH if unused. Positions of bridges follow the written chain, without caps; N, C: chain ends. Non-standard residues stand in square brackets, D forms with d. Residues, ends and D or L forms follow the SMILES beside them. Chains are numbered I, II in the order given. Actinocin(1to9) = Cc1c2oc3c(C)ccc(C(=O)[*:2])c3nc-2c(C(=O)[*:1])c(N)c1=O; NMeV = CN[C@H](C(=O)O)C(C)C; Sar = CNCC(=O)O

What is called ILS is how much longer treated animals lived than controls. Low values mean a small benefit in survival, high ones a large benefit in survival.

`CCN(CC)CCCNc1nccc2c(C)c3[nH]c4ccc(OCc5ccccc5)cc4c3c(C)c12`: the pIC50 in data set [1] is 6.00.

Consider `CCN(CCCN)CCCNc1nccc2c(C)c3[nH]c4ccc(OC)cc4c3cc12`, for which the LD0 with Mus musculus [2] came out at 5 mg/kg. The compound further showed an LD100 in the data set with Mus musculus [3] of 15 mg/kg. Besides, the pIC50 in data set [1] is 6.70.

In the case of `CCN(CC)CCCNc1nccc2c(C)c3[nH]c4ccc(O)cc4c3cc12`, the Bapp with Nucleic Acid [4] is 0.11. For the same compound, the K app with Nucleic Acid [5] was 3.7e+07 M⁻¹. In the data set on Mus musculus [6], this compound registered an ILS at 20 mg/kg of 29.4%. The MST with Mus musculus [7] stood at 11 days; in the data set with Mus musculus [12] it was 16 days. In the data set on Mus musculus [8], this compound showed a Range of deaths of 18 days. In addition, in the data set on Mus musculus [9], the ILS at 15 mg/kg was 49.5%. For the same compound, the LD0 with Mus musculus [10] and with Mus musculus [2] was 5 mg/kg throughout. Besides, the LD100 in the data set on Mus musculus [11] and in the data set with Mus musculus [3] was 15 mg/kg in each case. In addition, the pIC50 in [1] is 7.70.

Take `COc1ccc2[nH]c3c(C)c4ccnc(NCCCN5CCN(CCCN)CC5)c4cc3c2c1`: the values for the LD0 in the data set on Mus musculus [10] and with Mus musculus [2] were less than 1 mg/kg and 25 mg/kg, respectively. Moreover, the LD100 came out at 2.5 mg/kg with Mus musculus [11] and 50 mg/kg in the data set with Mus musculus [3]. The pIC50 in data set [1] is 6.70.

On to `COc1ccc2[nH]c3c(C)c4ccnc(NCCN)c4cc3c2c1`, for which the Bapp in the data set on Nucleic Acid [4] amounted to 0.135. Further, the K app in the data set with Nucleic Acid [13] stood at 3.3e+07 M⁻¹. Further, the results for the ILS at 5 mg/kg in the data set with Mus musculus [14] and in the data set on Mus musculus [17] were 18.8% and 8.7%, respectively. Also, the MST came to 10.1 days in the data set on Mus musculus [15] and 13.8 days with Mus musculus [18]. Besides, the Range of deaths with Mus musculus [16] turned out to be 20 days. Moreover, the LD0 with Mus musculus [2] came out at 5 mg/kg. The same compound registered an LD100 with Mus musculus [3] of 10 mg/kg. Besides, the pIC50 in [1] is 7.00.

`COc1ccc2[nH]c3c(C)c4ccnc(NCCCCCN)c4cc3c2c1` had a Bapp in the data set on Nucleic Acid [4] of 0.15. Moreover, the K app in the data set on Nucleic Acid [19] came to 4.5e+07 M⁻¹. Further, the pIC50 in [1] was 6.30.

With `Cc1c2ccnc(NCCCN)c2cc2c1[nH]c1ccc(OCc3ccccc3)cc12`, the pIC50 in data set [1] was 6.52.

On to `COc1ccc2[nH]c3c(C)c4ccnc(NCCN(C)C)c4cc3c2c1`, for which the Bapp in the data set with Nucleic Acid [4] came out at 0.11. For the same compound, the K app with Nucleic Acid [13] was 2.8e+07 M⁻¹. For the same compound, the pIC50 in [1] was 6.10.

Regarding `Cc1c2oc3c(C)ccc(C(=O)N[C@@H]4C(=O)N[C@H](C(C)C)C(=O)N5CCC[C@H]5C(=O)N(C)CC(=O)N(C)[C@@H](C(C)C)C(=O)O[C@@H]4C)c3nc-2c(C(=O)N[C@@H]2C(=O)N[C@H](C(C)C)C(=O)N3CCC[C@H]3C(=O)N(C)CC(=O)N(C)[C@@H](C(C)C)C(=O)O[C@@H]2C)c(N)c1=O` [DACTINOMYCIN] (I: T[dV]P[Sar][NMeV] / II: T[dV]P[Sar][NMeV]; ester I:1-I:C, II:1-II:C; linker I:N-II:N via Actinocin(1to9)), in [1], the pIC50 was 9.00.

`COc1ccc2[nH]c3c(C)c4ccnc(Nc5ccc(NS(C)(=O)=O)cc5)c4cc3c2c1`: in [1], the pIC50 was 5.70.

In the case of `CCN(CC)CCCNc1nccc2c(C)c3[nH]c4ccc(OCc5ccccc5)cc4c3cc12`, the pIC50 in [1] was 5.70.

`CCN(CC)CCCC(C)Nc1nccc2c(C)c3[nH]c4ccc(OC)cc4c3cc12` (stereo not drawn) came in with an MST in the data set with Mus musculus [20] of 12.5 days. In addition, in the data set on Mus musculus [8], the Range of deaths is 14 days. In the data set on Mus musculus [21], this compound gave an ILS at 15 mg/kg of 8.7%. The LD0 in the data set with Mus musculus [2] came to 1.5 mg/kg. The compound also gave an LD100 in the data set on Mus musculus [3] of 30 mg/kg. In addition, the pIC50 in data set [1] was 6.30.

In turn, `COc1ccc2[nH]c3c(C)c4ccnc(NCCCN(C)C)c4c(C)c3c2c1` had an MST with Mus musculus [20] of 15.3 days. The same compound showed a Range of deaths in the data set on Mus musculus [8] of 18 days. The ILS at 15 mg/kg with Mus musculus [21] worked out at 33.3%. In addition, the LD0 in the data set with Mus musculus [2] was 15 mg/kg. In the data set with Mus musculus [3], this compound registered an LD100 of 30 mg/kg. Further, the pIC50 in data set [1] was 6.52.

(Values after ChEMBL document CHEMBL1121556, “Structure-activity relationships in a series of newly synthesized 1-amino-substituted ellipticine derivatives” (J Med Chem, 1980).)
